Data on twelve compounds can be found in ChEMBL document CHEMBL4602724, “Validating the 1,2-Difluoro Motif As a Hybrid Bioisostere of CF3 and Et Using Matrix Metalloproteinases As Structural Probes” (J Med Chem, 2020).

The target in assay [1] is 72 kDa type IV collagenase (Homo sapiens, UniProt P08253). The assay is described as follows: Inhibition of human active MMP2 using (7-methoxycoumarin-4-yl)acetyl-Pro-Leu-Gly-Leu-(3-(2,4-dinitrophenyl)-L-2,3-diamino-propionyl)Ala-Arg-NH2 as substrate preincubated for 30 mins followed by substrate addition and measured for 10 mins by fluorescence assay. Summed up: (§1)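 Human active enzyme at 2 nM was preincubated with compound (10 pM–1 mM) for 30 min at 37 °C in 50 mM Tris·HCl pH 7.5 with 0.2 M NaCl, 5 mM CaCl2, […] ZnSO4 and 0.05% Brij 35. Substrate was then added and fluorescence (ex 330/em 390 nm) followed at 37 °C. Initial 10-min linear rates were plotted against inhibitor concentration. IC50 is the mean of three experiments.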
Chain of 72 kDa type IV collagenase (P08253 whole entry): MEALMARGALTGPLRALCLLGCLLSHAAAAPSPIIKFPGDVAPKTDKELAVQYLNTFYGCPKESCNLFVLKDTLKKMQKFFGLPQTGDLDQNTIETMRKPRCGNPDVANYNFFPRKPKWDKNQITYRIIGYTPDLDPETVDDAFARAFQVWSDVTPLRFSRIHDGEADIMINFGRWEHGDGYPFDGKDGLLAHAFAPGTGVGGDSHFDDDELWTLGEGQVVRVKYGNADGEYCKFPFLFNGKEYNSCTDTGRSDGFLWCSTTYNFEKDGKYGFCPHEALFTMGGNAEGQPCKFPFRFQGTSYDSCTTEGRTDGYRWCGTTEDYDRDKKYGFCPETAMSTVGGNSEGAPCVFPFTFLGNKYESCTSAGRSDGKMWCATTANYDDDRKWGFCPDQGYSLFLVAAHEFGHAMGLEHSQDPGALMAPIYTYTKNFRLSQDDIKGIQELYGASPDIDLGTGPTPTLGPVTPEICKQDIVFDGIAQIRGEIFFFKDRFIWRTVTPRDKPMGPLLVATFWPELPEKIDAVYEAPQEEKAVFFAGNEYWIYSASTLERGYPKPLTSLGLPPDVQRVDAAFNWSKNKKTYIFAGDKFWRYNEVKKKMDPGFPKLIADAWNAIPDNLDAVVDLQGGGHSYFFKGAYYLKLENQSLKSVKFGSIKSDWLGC

In the next assay the target is Neutrophil collagenase (Homo sapiens, UniProt P22894). The assay is described as follows: Inhibition of human active MMP8 using (7-methoxycoumarin-4-yl)acetyl-Pro-Leu-Gly-Leu-(3-(2,4-dinitrophenyl)-L-2,3-diamino-propionyl)Ala-Arg-NH2 as substrate preincubated for 30 mins followed by substrate addition and measured for 10 mins by fluorescence assay. Summed up: as §1
Chain of Neutrophil collagenase (P22894 whole entry): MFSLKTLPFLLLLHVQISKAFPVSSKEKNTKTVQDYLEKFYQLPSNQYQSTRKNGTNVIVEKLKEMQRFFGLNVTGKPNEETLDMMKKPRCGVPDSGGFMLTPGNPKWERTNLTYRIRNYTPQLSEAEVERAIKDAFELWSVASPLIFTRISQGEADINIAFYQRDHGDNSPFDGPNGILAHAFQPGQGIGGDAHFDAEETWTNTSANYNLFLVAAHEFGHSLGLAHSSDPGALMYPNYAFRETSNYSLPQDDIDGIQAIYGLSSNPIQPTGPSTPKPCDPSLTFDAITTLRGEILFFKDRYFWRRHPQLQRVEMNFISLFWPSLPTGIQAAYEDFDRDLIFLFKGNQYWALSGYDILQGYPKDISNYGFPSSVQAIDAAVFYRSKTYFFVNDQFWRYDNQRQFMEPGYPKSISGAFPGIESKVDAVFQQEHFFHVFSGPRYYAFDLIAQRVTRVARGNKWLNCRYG

For assay [2], the target named is Matrix metalloproteinase-9 (Homo sapiens, UniProt P14780). Briefly: Inhibition of human active MMP9 using (7-methoxycoumarin-4-yl)acetyl-Pro-Leu-Gly-Leu-(3-(2,4-dinitrophenyl)-L-2,3-diamino-propionyl)Ala-Arg-NH2 as substrate preincubated for 30 mins followed by substrate addition and measured for 10 mins by fluorescence assay. Put shortly: as §1
Chain of Matrix metalloproteinase-9 (P14780 whole entry): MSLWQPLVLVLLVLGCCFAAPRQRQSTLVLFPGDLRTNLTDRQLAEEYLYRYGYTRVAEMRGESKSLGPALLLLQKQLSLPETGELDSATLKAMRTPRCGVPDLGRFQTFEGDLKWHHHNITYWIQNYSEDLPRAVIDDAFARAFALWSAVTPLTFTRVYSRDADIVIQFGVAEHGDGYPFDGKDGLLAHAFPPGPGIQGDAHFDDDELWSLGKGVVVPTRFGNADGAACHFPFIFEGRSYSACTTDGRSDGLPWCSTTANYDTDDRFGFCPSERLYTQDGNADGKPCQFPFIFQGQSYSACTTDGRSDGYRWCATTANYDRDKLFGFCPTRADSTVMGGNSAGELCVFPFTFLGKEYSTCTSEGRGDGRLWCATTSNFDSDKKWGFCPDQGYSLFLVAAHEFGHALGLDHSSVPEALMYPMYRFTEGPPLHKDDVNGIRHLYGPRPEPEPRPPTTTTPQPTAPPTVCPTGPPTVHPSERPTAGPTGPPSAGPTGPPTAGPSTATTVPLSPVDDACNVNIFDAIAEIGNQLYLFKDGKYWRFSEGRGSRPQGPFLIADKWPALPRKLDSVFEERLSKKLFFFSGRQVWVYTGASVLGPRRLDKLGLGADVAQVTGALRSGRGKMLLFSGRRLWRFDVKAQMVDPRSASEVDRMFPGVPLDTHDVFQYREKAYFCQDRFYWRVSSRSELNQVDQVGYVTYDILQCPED
The target of a further assay is Collagenase 3 (Homo sapiens, UniProt P45452). The assay is described as follows: Inhibition of human active MMP13 using (7-methoxycoumarin-4-yl)acetyl-Pro-Leu-Gly-Leu-(3-(2,4-dinitrophenyl)-L-2,3-diamino-propionyl)Ala-Arg-NH2 as substrate preincubated for 30 mins followed by substrate addition and measured for 10 mins by fluorescence assay. Summed up:
as §1

In general, IC50 refers to the concentration at which inhibition is half-maximal. `CCCCCCCCC1(Cc2ccccc2)C(=O)NC(=O)NC1=O`: the IC50 is 288 nM in assay [1] (read-out: IC50), 157 nM at Neutrophil collagenase (read-out: IC50), 22 nM in assay [2] (read-out: IC50) and 214 nM at Collagenase 3 (read-out: IC50).
Regarding `CCCCCCCCCC1(Cc2ccccc2)C(=O)NC(=O)NC1=O`, the IC50 amounted to 210 nM in assay [1] (read-out: IC50), 96 nM on Neutrophil collagenase (read-out: IC50), 5 nM in assay [2] (read-out: IC50) and 180 nM on Collagenase 3 (read-out: IC50).
For the compound `CC(C)CCCCCCCC1(Cc2ccccc2)C(=O)NC(=O)NC1=O`, the IC50 result (in assay [1]; at Neutrophil collagenase; in assay [2]; against Collagenase 3) was “Nd(Insoluble)” in each case.
With `O=C1NC(=O)C(CCCCCCCC(F)(F)F)(Cc2ccccc2)C(=O)N1`, the IC50 was 567 nM in assay [1] (read-out: IC50), 229 nM at Neutrophil collagenase (read-out: IC50), 52 nM in assay [2] (read-out: IC50) and 753 nM at Collagenase 3 (read-out: IC50).
For `CCCCCCCCC1(Cc2ccc(OC)cc2)C(=O)NC(=O)NC1=O`, the IC50 in assay [1] (read-out: IC50) is 42 nM; on Neutrophil collagenase (read-out: IC50) it was 73 nM; in assay [2] (read-out: IC50), 3 nM; at Collagenase 3 (read-out: IC50), 94 nM.
`CCCCCCCCCC1(Cc2ccc(OC)cc2)C(=O)NC(=O)NC1=O`: the IC50 was determined as 94 nM in assay [1] (read-out: IC50), 84 nM at Neutrophil collagenase (read-out: IC50), 93 nM in assay [2] (read-out: IC50) and 83 nM on Collagenase 3 (read-out: IC50).
In the same order, the values of `COc1ccc(CC2(CCCCCCCC(C)C)C(=O)NC(=O)NC2=O)cc1` are 207 nM, 281 nM, 60 nM and 225 nM.
On to `COc1ccc(CC2(CCCCCCCC(F)(F)F)C(=O)NC(=O)NC2=O)cc1`, for which the IC50 in assay [1] (read-out: IC50) turned out to be 209 nM; at Neutrophil collagenase (read-out: IC50), 187 nM; in assay [2] (read-out: IC50) it was 62 nM; on Collagenase 3 (read-out: IC50), 177 nM.
Consider `COc1ccc(CC2(CCCCCCC(F)CF)C(=O)NC(=O)NC2=O)cc1` (stereo not drawn), for which the IC50 in assay [1] (read-out: IC50) was 411 nM; at Neutrophil collagenase (read-out: IC50) it was 165 nM; in assay [2] (read-out: IC50), 47 nM; on Collagenase 3 (read-out: IC50), 17 nM.
In the same order, the values of `O=C1NC(=O)C(CCCCCCCC(F)CF)(Cc2ccccc2)C(=O)N1` (stereo not drawn) are 320 nM, 180 nM, 60 nM and 163 nM.
In the same order, the values of `O=C1NC(=O)C(CCCCCCC(F)CF)(Cc2ccccc2)C(=O)N1` (stereo not drawn) are 253 nM, 125 nM, 123 nM and 127 nM.
In the same order, the values of `COc1ccc(CC2(CCCCCCCC(F)CF)C(=O)NC(=O)NC2=O)cc1` (racemic) are 139 nM, 110 nM, 26 nM and 64 nM.
